Data from the EternaBench riboswitch data.

Test system: MS2 coat protein
Experiment: apparent Kd, MS2 coat protein; higher = weaker binding; RNA-MaP array
In short: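 Sequenced DNA templates on an Illumina sequencing chip were transcribed into the designed RNAs. These were incubated at room temperature in Tris-HCl pH 7.5 buffer containing KCl, MgCl2, BSA, DTT, tRNA and Tween20 with fluorescently labeled MS2 coat protein at 1.5 nM to 3 μM, with or without input ligand. Apparent Kd is the median of binding-curve fits per cluster, and designs with fewer than 10 clusters measured were excluded.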

[1] = designed as: OFF switch for flavin mononucleotide, no ligand
[2] = ligand present: flavin mononucleotide, designed as: OFF switch for flavin mononucleotide
[3] = designed as: ON switch for flavin mononucleotide, no ligand
[4] = ligand present: flavin mononucleotide, designed as: ON switch for flavin mononucleotide

Row | Sequence | apparent Kd [1] | apparent Kd [2] | apparent Kd [3] | apparent Kd [4] | other results
1 | GUGUCGCGUACAGGAUAUGCUUAGGCGCUGCCCUCACAUGAGGAUCACCCAUGUAGUUUCCGCAGGCAGAAGGGUACUGACGUC | 9.67 nM | 16.2 nM |  |  | 
2 | GCUGAUCAACCCUAGGAUAUCACCCAUACCACAUGAGGAUCACCCAUGUCGGGUUGCUAUGUGGCUGAGAAGGAGGUGCACUAUAC |  |  | 23 nM | 8.76 nM | 
3 | AGCGUGGAUAAAGGAUAUGUACCGGUAACUACAUGAGGAUCACCCAUGUCUUCAGGCCAAAACCGACAGAAGGUUACUUAUCGC | 21.7 nM | 20.7 nM |  |  | 
4 | CACGCUCACCAGAAGGCAGAGCAUAAAUGACAUGAGGAUCACCCAUGUACGCAGGAGAUCGGGUCUGAGGAUAUGGCAAUAGGC |  |  | 21.4 nM | 20.5 nM | 
5 | ACAGGACUAGUAGGAUAUGCGCCGGUAGUACCCGCAGAAGGACUUUCACGGGUUAUUGUCACAUGAGGAUCACCCAUGUGAGGG | 13.2 nM | 13 nM |  |  | 
6 | UACCCUCGAGGAUAUUAGCUAGCGAACAUGAGGAUCACCCAUGUGCAUCUUCCCAGCCGUUAAGAAGGCGAUUACC | 93.1 nM | 79.2 nM |  |  | 
7 | GCUUUGCUGUGGUCCCUGAUACAUGAGGAUCACCCAUGUGAGAAGGAUAUUCAGAAUGGUCUCCCGAAGAAGGUCUGCACCUGG | 15.4 nM | 11.3 nM |  |  | 
8 | UGAUGAUGACAGGAUAUUAGCGUAAUGAAACUUUAAGAAGGGUCGACAUGAGGAUCACCCAUGUAUGAUCUCGA | 5.5 nM | 5.38 nM |  |  | 
9 | UAGUUGCAUACAUGAGGAUCACCCAUGUUUUAAUGGGUAACUAGAAGGUGUUGACGUUGGCUAAACAAGGAUAUAGUUCGUGCU | 43.3 nM | 46.5 nM |  |  | 
10 | AUCGUGCCAAGAGGAUAUCACCAUUCAAUACCCACAUGAGGAUCACCCAUGUAUGCAGUGUUCCGUGAGAAGGCUUGCAUACCA |  |  | 113 nM | 19.4 nM | 
11 | AAGAGUGUGAGAGGAUAUGCUUACCCAUAUCACAUGAGGAUCACCCAUGUCGGCGAUUGUAUUAUGCAGAAGGCUCAAGGACUC |  |  | 18.3 nM | 9.8 nM | 
12 | AACUCCACCGCAGGAUAUCCGGUCUCUCUGUAGACGACAUGAGGAUCACCCAUGUAUCCGGGAAUGGAGAAGGGCGGUGCUCCU | 16.4 nM | 13 nM |  |  | 
13 | GAUCAUUUAGUGAGGAUAUGUCUCCUGCAAAGUCGACAGAAGGCACAUGAGGAUCACCCAUGUUCGCUUCGGAU | 5 nM | 5.75 nM |  |  | 
14 | CUCCCACAUGAGGAUCACCCAUGUAUGAAAAUACAAGGAUAUGGCGUCCUGAUUAGCGGCCCAGAAGGUGUGCUUU |  |  | 114 nM | 70.2 nM | 
15 | UAAAACGGAUCAGGAUAUGUGAAACUGAGUGCGUGAACACUCGCCUACAUGAGGAUCACCCAUGUACAGAAGGGAACUACUACA |  |  | 16.4 nM | 13.9 nM | 
16 | GCAGGACAUGAGGAUCACCCAUGUGAGGGCAGAGGAGGAUAUAACUACCACUAUUGAUCGUUAGAAGGCCUAGAGG |  |  | 40 nM | 26 nM | 
17 | AACCAUCUCGGCGAUACCAGUGCCUACGAGUACAUGAGGAUCACCCAUGUAGGUGACCGACACCCUUGGCAGCGCGAUUGAGUCA |  |  |  |  | apparent Kd (designed as: ON switch for theophylline, no ligand): 140 nM; apparent Kd (ligand present: theophylline, designed as: ON switch for theophylline): 70.6 nM
18 | CUACGGACGGAAGGAUAUAUACGGGUGCCCAGUAUAGAAGGUCCAUACAUGAGGAUCACCCAUGUCAUUAAACCUACGGAGGAG |  |  | 145 nM | 80.6 nM | 
19 | UACCAUAGACCAGUUAGCGACACAUGAGGAUCACCCAUGUAGAGAAGGUGCUCUAUCUUAAGACGCAAGGAUAUCUGCAUUAUA | 20.3 nM | 21.9 nM |  |  | 
20 | CCCAAUUUCCGAGAUAUGGGUCCAACUAAACGAGGACCGGUACGGCCGCCACUCGACUACAAACAUGAGGAUCACCCAUGUAAAG |  |  |  |  | apparent Kd (designed as: OFF switch for tryptophan, no ligand): 17 nM; apparent Kd (ligand present: tryptophan, designed as: OFF switch for tryptophan): 17.4 nM
21 | ACACAUAAUCUCGGACAUGAGGAUCACCCAUGUGUCACAAUCAGAAGGCACACUUGACAAGGGAGUGAGGAUAUGAAUACAUUA | 124 nM | 32.7 nM |  |  | 
22 | UUCAUUCGAACCAAGGAUAUGUGAUAAGUUACAUGAGGAUCACCCAUGUAUCAGUACAUCAACAGACAGAAGGUGGUGCAUAGUCA |  |  | 7.14 nM | 6.57 nM | 
23 | AGUGCAAUAUAGAAGGCCCAAACAUGAGGAUCACCCAUGUAGGUGUCACUGGUAGUGAAGGCUCGGGAGGAUAUAUCAUCCACA |  |  | 32.9 nM | 30.7 nM | 
24 | GAAGUCGCCGAGAAGGGAGCGAAACUCUCUAUCACAUGAGGAUCACCCAUGUAGUUCUCGUGAGCUCAGGAUAUCGUCGAACGC | 14.5 nM | 10.5 nM |  |  | 
25 | ACUAUACAUGAGGAUCACCCAUGUGGUCACAUAUGAGGAUAUAUGCGGCUGUCCCGGUCAAUAGAAGGCAUAUUUA |  |  | 52 nM | 53.5 nM | 
26 | GUACUGUACAAGAAGGUUGAUUUGCAUCAAGAUCCGAUUUACAUGAGGAUCACCCAUGUUUUAUCAAAGGAUAUUGGUACAACG | 11 nM | 66.8 nM |  |  | 
